ChEMBL document CHEMBL1127395, “Synthesis and antimicrobial activity of novel 3-[(aminopyrimidiniumyl)thio]methyl cephalosporins” (1994)
In brackets after ≈: the same amount, converted by molar mass.

Assays:
Citrobacter freundii = test: In vitro minimum inhibitory concentration for Citrobacter freundii (ATCC-8090) by agar dilution method; format: functional
How it was run: (§1)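 Two-fold serial dilutions of each compound dispersed in Mueller-Hinton agar; plates spot-inoculated with 2 μL of standard test strain at 10^7 CFU/mL, incubated 37 °C for 20 h; MIC read as lowest concentration inhibiting growth.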

Enterobacter cloacae = test: In vitro minimum inhibitory concentration for Enterobacter cloacae (ATCC-27508) by agar dilution method; format: functional; how it was run: as §1
Klebsiella aerogenes = test: In vitro minimum inhibitory concentration for Enterobacter aerogenes (ATCC-29751) by agar dilution method; format: functional; how it was run: as §1
Klebsiella pneumoniae = test: In vitro minimum inhibitory concentration for Klebsiella pneumoniae (ATCC-10031) by agar dilution method; format: functional
Pseudomonas aeruginosa [1] = test: In vitro minimum inhibitory concentration for Pseudomonas aeruginosa (ATCC-27853) by agar dilution method; format: functional; how it was run: as §1
Proteus vulgaris = test: In vitro minimum inhibitory concentration for Proteus vulgaris (ATCC-6059) by agar dilution method; format: functional; how it was run: as §1
Salmonella typhimurium = test: In vitro minimum inhibitory concentration for Salmonella Typhimurium (ATCC-14028) by agar dilution method; format: functional, Salmonella enterica subsp. enterica serovar Typhimurium; how it was run: as §1
Serratia marcescens = test: In vitro minimum inhibitory concentration for Serratia marcescens (ATCC-27117) by agar dilution method; format: functional; how it was run: as §1
[2] = test system: Staphylococcus epidermidis; test: In vitro minimum inhibitory concentration for Staphylococcus epidermidis (ATCC-12228) by agar dilution method; format: functional; how it was run: as §1
Staphylococcus aureus = test: In vitro minimum inhibitory concentration for Staphylococcus aureus (ATCC 6538p) by agar dilution method; format: functional; how it was run: as §1
Escherichia coli = test: In vitro minimum inhibitory concentration for Escherichia coli (ATCC-10536) by agar dilution method; format: functional; how it was run: as §1
Pseudomonas aeruginosa [3] = test: In vitro minimum inhibitory concentration for Pseudomonas aeruginosa (ATCC 10145) by agar dilution method; format: functional; how it was run: as §1
[4] = Citrobacter freundii, read-out: MIC
[5] = Enterobacter cloacae, read-out: MIC
[6] = Klebsiella aerogenes, read-out: MIC
[7] = Klebsiella pneumoniae, read-out: MIC
[8] = Pseudomonas aeruginosa, read-out: MIC
[9] = Proteus vulgaris, read-out: MIC
[10] = Salmonella enterica, read-out: MIC
[11] = Serratia marcescens, read-out: MIC
[12] = Staphylococcus epidermidis, read-out: MIC
[13] = Staphylococcus aureus, ATCC 6538p, read-out: MIC
[14] = Escherichia coli, read-out: MIC

| SMILES | MIC (Citrobacter freundii; [4]) [µg/mL] | MIC (Enterobacter cloacae; [5]) [µg/mL] | MIC (Klebsiella aerogenes; [6]) [µg/mL] | MIC (Klebsiella pneumoniae; [7]) [µg/mL] | MIC (Pseudomonas aeruginosa [1]; [8]) [µg/mL] | MIC (Proteus vulgaris; [9]) [µg/mL] | MIC (Salmonella typhimurium; [10]) [µg/mL] | MIC (Serratia marcescens; [11]) [µg/mL] | MIC [2, 12] [µg/mL] | MIC (Staphylococcus aureus; [13]) [µg/mL] | MIC (Escherichia coli; [14]) [µg/mL] | MIC (Pseudomonas aeruginosa [3]) [µg/mL] | further results |
| --- | --- | --- | --- | --- | --- | --- | --- | --- | --- | --- | --- | --- | --- |
| Cc1cc(C)nc(SCC2=C(C(=O)O)N3C(=O)C(NC(=O)/C(=N\OC(C)(C)C(=O)O)c4cnc(N)s4)C3SC2)n1 (stereo not given) | 0.5 (≈ 0.823 µM) | 0.5 (≈ 0.823 µM) | 8 (≈ 13.2 µM) | 0.5 (≈ 0.823 µM) | 32 (≈ 52.7 µM) | 0.25 (≈ 0.411 µM) | 4 (≈ 6.58 µM) | 2 (≈ 3.29 µM) | 8 (≈ 13.2 µM) | 32 (≈ 52.7 µM) | 0.5 (≈ 0.823 µM) | 64 (≈ 105 µM) |  |
| C[n+]1c(N)cc(N)nc1SCC1=C(C(=O)[O-])N2C(=O)C(NC(=O)/C(=N\OC(C)(C)C(=O)O)c3cnc(N)s3)C2SC1 (stereo in doubt; 23) |  |  |  |  |  |  |  |  |  |  |  |  | MIC (Citrobacter freundii): 0.13 µg/mL (≈ 0.208 µM); MIC (Enterobacter cloacae): 0.06 µg/mL (≈ 0.0962 µM); MIC (Klebsiella aerogenes): 2 µg/mL (≈ 3.21 µM); MIC (Klebsiella pneumoniae): 0.06 µg/mL (≈ 0.0962 µM); MIC (Pseudomonas aeruginosa [1]): 2 µg/mL (≈ 3.21 µM); MIC (Proteus vulgaris): 0.06 µg/mL (≈ 0.0962 µM); MIC (Salmonella typhimurium): 0.25 µg/mL (≈ 0.401 µM); MIC (Serratia marcescens): 0.13 µg/mL (≈ 0.208 µM); MIC [2]: 2 µg/mL (≈ 3.21 µM); MIC (Staphylococcus aureus): 4 µg/mL (≈ 6.41 µM); MIC (Escherichia coli): 0.06 µg/mL (≈ 0.0962 µM) |
| Cc1c(N)nc(SCC2=C(C(=O)[O-])N3C(=O)C(NC(=O)/C(=N\OC(C)(C)C(=O)O)c4cnc(N)s4)C3SC2)[n+]2nc(C)n(C)c12 (stereo not given) | 0.13 (≈ 0.192 µM) | 0.03 (≈ 0.0443 µM) | 1 (≈ 1.48 µM) | 0.13 (≈ 0.192 µM) | 4 (≈ 5.91 µM) | 0.13 (≈ 0.192 µM) | 0.25 (≈ 0.369 µM) | 0.5 (≈ 0.739 µM) | 2 (≈ 2.96 µM) | 8 (≈ 11.8 µM) | 0.25 (≈ 0.369 µM) | 8 (≈ 11.8 µM) |  |
| CC(C)(O/N=C(\C(=O)NC1C(=O)N2C(C(=O)O)=C(CSc3nccc(O)n3)CSC12)c1cnc(N)s1)C(=O)O (stereo not given) | 8 (≈ 13.4 µM) | 4 (≈ 6.72 µM) | 32 (≈ 53.7 µM) | 8 (≈ 13.4 µM) | > 128 | 2 (≈ 3.36 µM) | 64 (≈ 107 µM) | 16 (≈ 26.9 µM) | > 128 | > 128 | 8 (≈ 13.4 µM) | > 128 |  |
| C/C=C/[n+]1c(N)cc(N)nc1SCC1=C(C(=O)[O-])N2C(=O)C(NC(=O)/C(=N\OC(C)(C)C(=O)O)c3cnc(N)s3)C2SC1 (stereo not given) | 0.13 (≈ 0.2 µM) | 0.03 (≈ 0.0462 µM) | 2 (≈ 3.08 µM) | 0.06 (≈ 0.0923 µM) | 2 (≈ 3.08 µM) | 0.06 (≈ 0.0923 µM) | 0.25 (≈ 0.385 µM) | 0.13 (≈ 0.2 µM) | 2 (≈ 3.08 µM) | 4 (≈ 6.16 µM) | 0.13 (≈ 0.2 µM) | 2 (≈ 3.08 µM) |  |
| Cc1c(N)nc(SCC2=C(C(=O)[O-])N3C(=O)C(NC(=O)/C(=N\OC(C)(C)C(=O)O)c4cnc(N)s4)C3SC2)[n+]2ncn(C)c12 (stereo not given) | 0.06 (≈ 0.0905 µM) | 0.02 (≈ 0.0302 µM) | 1 (≈ 1.51 µM) | 0.06 (≈ 0.0905 µM) | 2 (≈ 3.02 µM) | 0.06 (≈ 0.0905 µM) | 0.25 (≈ 0.377 µM) | 0.25 (≈ 0.377 µM) | 2 (≈ 3.02 µM) | 8 (≈ 12.1 µM) | 0.13 (≈ 0.196 µM) | 4 (≈ 6.04 µM) |  |
| CN[n+]1c(N)cc(N)nc1SCC1=C(C(=O)[O-])N2C(=O)C(NC(=O)/C(=N\OC(C)(C)C(=O)O)c3cnc(N)s3)C2SC1 (stereo not given) | 0.5 (≈ 0.783 µM) | 0.13 (≈ 0.204 µM) | 16 (≈ 25.1 µM) | 0.25 (≈ 0.391 µM) | 8 (≈ 12.5 µM) | 0.03 (≈ 0.047 µM) | 1 (≈ 1.57 µM) | 1 (≈ 1.57 µM) | 16 (≈ 25.1 µM) | 32 (≈ 50.1 µM) | 0.5 (≈ 0.783 µM) | 8 (≈ 12.5 µM) |  |
| CC(C)(O/N=C(\C(=O)NC1C(=O)N2C(C(=O)O)=C(CSc3nc(N)cc(N)n3)CSC12)c1cnc(N)s1)C(=O)O (stereo not given) | 1 (≈ 1.64 µM) | 0.25 (≈ 0.41 µM) | 2 (≈ 3.28 µM) | 0.25 (≈ 0.41 µM) | 2 (≈ 3.28 µM) | 0.031 (≈ 0.0508 µM) | 0.5 (≈ 0.82 µM) | 0.5 (≈ 0.82 µM) | 8 (≈ 13.1 µM) | 32 (≈ 52.5 µM) | 0.25 (≈ 0.41 µM) | 4 (≈ 6.56 µM) |  |
